The values below come from ChEMBL document CHEMBL1133105, “Antimalarial, antitrypanosomal, and antileishmanial activities and cytotoxicity of bis(9-amino-6-chloro-2-methoxyacridines): influence of the linker” (J Med Chem, 2000).

One test has as its system Leishmania infantum. As to the kind of experiment: Percentage of activity against Leishmania infantum at 6.25 uM; Toxic upon mouse primary peritoneal macrophages. The class given is functional, organism-based.
Conditions: not given
In outline:
(§1)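 Starch-stimulated mouse peritoneal macrophages, 30 000/well, infected after 24 h with spleen-derived L. infantum amastigotes (10:1) together with 2-fold drug dilutions (12.5–1.56 µM). Incubated 7 days at 37 °C, 5% CO2. Wright-stained slides scored microscopically as % reduction of total parasite load or of infected macrophages. Uninfected treated cultures judged microscopically for macrophage toxicity.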
Take `COc1ccc2nc3cc(Cl)ccc3c(NCCCN(CCCNc3c4ccc(Cl)cc4nc4ccc(OC)cc34)C(=O)C(NC(=O)OC(C)(C)C)C(C)C)c2c1` (centres undefined): the Cytotoxicity result is “Toxic”.

A further test relates to Leishmania infantum. The experiment in a line: Percentage of activity against Leishmania infantum at 1.56 uM. The class given is functional.
Conditions: not given
In outline: as §1
On to `COc1ccc2nc3cc(Cl)ccc3c(NCCCN(CCCNc3c4ccc(Cl)cc4nc4ccc(OC)cc34)C(=O)C(NC(=O)OC(C)(C)C)C(C)C)c2c1` (centres undefined), for which the “Antileishmanial activity (% reduction of parasite load)” value was 95%.

For the next test, the system named is Leishmania infantum. The experiment in a line: Percentage of activity against Leishmania infantum at 12.5 uM Concentration; Toxic upon mouse primary peritoneal macrophages. The class given is functional, organism-based.
Conditions: not given
In outline: as §1
As for `COc1ccc2nc3cc(Cl)ccc3c(NCCCN(CCCNc3c4ccc(Cl)cc4nc4ccc(OC)cc34)C(=O)C(NC(=O)OC(C)(C)C)C(C)C)c2c1` (centres undefined), the Cytotoxicity result was “Toxic”.

The subject of another test is Leishmania infantum. As to the kind of experiment: Percentage of activity against Leishmania infantum at 3.13 uM. The class given is functional.
Conditions: not given
The method, boiled down:
as §1
For the compound `COc1ccc2nc3cc(Cl)ccc3c(NCCCN(CCCNc3c4ccc(Cl)cc4nc4ccc(OC)cc34)C(=O)C(NC(=O)OC(C)(C)C)C(C)C)c2c1` (centres undefined), the “Percent antileishmanial activity (reduction of parasite load)” value is listed as 99%.

The next test has as its system MRC5. As to the kind of experiment: In Vitro cytotoxicity on MRC-5 cells. It is filed as functional. The following applies: Homo sapiens. The method, boiled down:
(§2)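 MRC-5 human diploid embryonic lung cells seeded at 5 000/well, washed after 24 h, then given 2-fold drug dilutions (25, 12.5, 6.25, 3.13 µM) in RPMI + 5% FCS, final DMSO below 0.5%. Incubated 7 days at 37 °C, 5% CO2. MTT colorimetric read-out, scored as % reduction of absorbance at 540 nm versus untreated controls.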
As to `O=C(Cn1ccnc1[N+](=O)[O-])NCc1ccccc1` [BENZNIDAZOLE], the half-maximal cytotoxic concentration (CC50) was greater than 50000 nM.

For the next test, the system named is MRC5. As to the kind of experiment: Cytotoxicity on MRC-5 cells at 12.5 uM. The following applies: Homo sapiens. The class given is functional. In outline:
as §2
`COc1ccc2nc3cc(Cl)ccc3c(NCCCN(CCCNc3c4ccc(Cl)cc4nc4ccc(OC)cc34)C(=O)C(NC(=O)OC(C)(C)C)C(C)C)c2c1` (centres undefined) gave a cytotoxicity at 12.5 µM of 59%.

The test system of another test is MRC5. As to the kind of experiment: Cytotoxicity on MRC-5 cells at 25 uM. It is filed as functional. The following applies: Homo sapiens. The method, boiled down:
as §2
`COc1ccc2nc3cc(Cl)ccc3c(NCCCN(CCCNc3c4ccc(Cl)cc4nc4ccc(OC)cc34)C(=O)C(NC(=O)OC(C)(C)C)C(C)C)c2c1` (centres undefined) registered a cytotoxicity at 25 µM of 60%.

A further test has as its system MRC5. As to the kind of experiment: Cytotoxicity on MRC-5 cells at 3.13 uM. To be noted: Homo sapiens. The class given is functional. The method, boiled down:
as §2
In turn, `COc1ccc2nc3cc(Cl)ccc3c(NCCCN(CCCNc3c4ccc(Cl)cc4nc4ccc(OC)cc34)C(=O)C(NC(=O)OC(C)(C)C)C(C)C)c2c1` (centres undefined) displayed a cytotoxicity at 3.13 µM of 43%.

Another test deals with MRC5. The experiment in a line: Cytotoxicity on MRC-5 cells at 6.25 uM. The class given is functional. The following applies: Homo sapiens. The method, boiled down: as §2
Regarding `COc1ccc2nc3cc(Cl)ccc3c(NCCCN(CCCNc3c4ccc(Cl)cc4nc4ccc(OC)cc34)C(=O)C(NC(=O)OC(C)(C)C)C(C)C)c2c1` (centres undefined), the cytotoxicity at 6.25 µM turned out to be 54%.

The next test concerns Plasmodium falciparum. As to the kind of experiment: Parasite growth inhibition against Plasmodium falciparum W2. It is filed as functional, organism-based.
Conditions: not given
In outline:
(§3)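 Asynchronous cultures of each strain on human erythrocytes (0.5% parasitemia, 1% final hematocrit) were exposed to serially diluted drug for 24 h at 37 °C. Then 0.5 µCi [3H]hypoxanthine per well was added for 24 h. Incorporation was compared with a drug-free control on the same plate. IC50 was taken from the concentration-response curve as the mean of several independent experiments. DMSO was at most 0.1%.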
`COc1ccc2nc3cc(Cl)ccc3c(NCCCN(CCCNc3c4ccc(Cl)cc4nc4ccc(OC)cc34)C(=O)C(NC(=O)OC(C)(C)C)C(C)C)c2c1` (centres undefined) showed a half-maximal inhibitory concentration (IC50) of 40 nM. This counts as double-digit nanomolar.

A further test has as its system Plasmodium falciparum. As to the kind of experiment: Parasite growth inhibition against Plasmodium falciparum F32A.
Conditions: not given
It is filed as functional, organism-based. The method, boiled down: as §3
`COc1ccc2nc3cc(Cl)ccc3c(NCCCN(CCCNc3c4ccc(Cl)cc4nc4ccc(OC)cc34)C(=O)C(NC(=O)OC(C)(C)C)C(C)C)c2c1` (centres undefined) registered an IC50 of 57 nM.

The test system of another test is Plasmodium falciparum. As to the kind of experiment: Parasite growth inhibition against Plasmodium falciparum FCM29. The class given is functional, organism-based.
Conditions: not given
The method, boiled down:
as §3
The compound `COc1ccc2nc3cc(Cl)ccc3c(NCCCN(CCCNc3c4ccc(Cl)cc4nc4ccc(OC)cc34)C(=O)C(NC(=O)OC(C)(C)C)C(C)C)c2c1` (centres undefined) yielded a concentration for half-maximal inhibition (IC50) of 16 nM.

In another test the test system is Plasmodium falciparum. The experiment in a line: Parasite growth inhibition against Plasmodium falciparum FCR3. The class given is functional, organism-based.
Conditions: not given
The method, boiled down: as §3
On to `COc1ccc2nc3cc(Cl)ccc3c(NCCCN(CCCNc3c4ccc(Cl)cc4nc4ccc(OC)cc34)C(=O)C(NC(=O)OC(C)(C)C)C(C)C)c2c1` (centres undefined), for which the concentration for half-maximal inhibition (IC50) was found to be 22 nM.

A further test has as its system Plasmodium falciparum. As to the kind of experiment: In vitro sensitivity for Plasmodium falciparum FcB1R. The class given is functional, organism-based.
Conditions: not given
The method, boiled down:
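Asynchronous P. falciparum cultures in human erythrocytes (0.5% parasitemia, 1% haematocrit) exposed to serially diluted drug for 24 h at 37 °C. [3H]hypoxanthine (0.5 µCi/well) then added for a further 24 h. Uptake compared with drug-free controls on the same plate. IC50 taken from the concentration–response curve, averaged over independent experiments. DMSO ≤0.1%.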
`COc1ccc2nc3cc(Cl)ccc3c(NCCCN(CCCNc3c4ccc(Cl)cc4nc4ccc(OC)cc34)C(=O)C(NC(=O)OC(C)(C)C)C(C)C)c2c1` (centres undefined): the IC50 turned out to be 25 nM.

Another test concerns Plasmodium falciparum. The experiment in a line: Parasite growth inhibition against Plasmodium falciparum GP1. The class given is functional, organism-based.
Conditions: not given
The method, boiled down: as §3
Take `COc1ccc2nc3cc(Cl)ccc3c(NCCCN(CCCNc3c4ccc(Cl)cc4nc4ccc(OC)cc34)C(=O)C(NC(=O)OC(C)(C)C)C(C)C)c2c1` (centres undefined): 83 nM corresponded to half-maximal inhibition (IC50).

In the next test the test system is Plasmodium falciparum. The experiment in a line: Parasite growth inhibition against Plasmodium falciparum K1. The class given is functional, organism-based.
Conditions: not given
The method, boiled down:
as §3
`COc1ccc2nc3cc(Cl)ccc3c(NCCCN(CCCNc3c4ccc(Cl)cc4nc4ccc(OC)cc34)C(=O)C(NC(=O)OC(C)(C)C)C(C)C)c2c1` (centres undefined) displayed an IC50 of 36 nM.

The subject of another test is Trypanosoma cruzi. The experiment in a line: Percentage of activity against Trypanosoma cruzi at 1.56 uM. It is filed as functional.
Conditions: not given
In outline: (§4)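 Mouse peritoneal macrophages, 30 000/well, infected after 24 h with about 100 000 T. cruzi trypomastigotes per well plus 2-fold drug dilutions (12.5–1.56 µM). Incubated 4 days at 37 °C, 5% CO2. Methanol-fixed, Giemsa-stained and scored microscopically as % reduction of total parasite load (free trypomastigotes plus intracellular amastigotes) versus untreated controls.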
`COc1ccc2nc3cc(Cl)ccc3c(NCCCN(CCCNc3c4ccc(Cl)cc4nc4ccc(OC)cc34)C(=O)C(NC(=O)OC(C)(C)C)C(C)C)c2c1` (centres undefined) gave a Parasite load reduction of 70%.

The next test concerns Trypanosoma cruzi. As to the kind of experiment: Percentage of activity against Trypanosoma cruzi at 12.5 uM; Toxic upon mouse primary peritoneal macrophages.
Conditions: not given
It is filed as functional, organism-based. The method, boiled down: as §4
For `COc1ccc2nc3cc(Cl)ccc3c(NCCCN(CCCNc3c4ccc(Cl)cc4nc4ccc(OC)cc34)C(=O)C(NC(=O)OC(C)(C)C)C(C)C)c2c1` (centres undefined), the Cytotoxicity result is “Toxic”.

A further test concerns Trypanosoma cruzi. The experiment in a line: Percentage of activity against Trypanosoma cruzi at 3.13 uM. It is filed as functional.
Conditions: not given
The method, boiled down: as §4
On to `COc1ccc2nc3cc(Cl)ccc3c(NCCCN(CCCNc3c4ccc(Cl)cc4nc4ccc(OC)cc34)C(=O)C(NC(=O)OC(C)(C)C)C(C)C)c2c1` (centres undefined), for which the “Reduction of T. cruzi parasite load” value is given as 90%.

The subject of another test is Trypanosoma cruzi. The experiment in a line: In Vitro evaluation for the percentage of activity towards Trypanosoma cruzi at 6.25 uM Concentration; Toxic upon mouse primary peritoneal macrophages.
Conditions: not given
The class given is functional, organism-based. In outline:
as §4
As to `COc1ccc2nc3cc(Cl)ccc3c(NCCCN(CCCNc3c4ccc(Cl)cc4nc4ccc(OC)cc34)C(=O)C(NC(=O)OC(C)(C)C)C(C)C)c2c1` (centres undefined), the Cytotoxicity result is “Toxic”.

The subject of a further test is Trypanosoma brucei. The experiment in a line: Percentage of activity against Trypanosoma brucei at 6.25 uM. It is filed as functional.
Conditions: not given
The method, boiled down:
(§5)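 Bloodstream-form T. brucei in HMI-9 medium, 10 000 parasites/well, exposed to 12.5, 6.25, 3.13 and 1.56 µM drug for 4 days. Read-out is % inhibition of parasite multiplication. Macrophage toxicity judged on mouse primary peritoneal macrophages.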
As to `COc1ccc2nc3cc(Cl)ccc3c(NCCCN(CCCNc3c4ccc(Cl)cc4nc4ccc(OC)cc34)C(=O)C(NC(=O)OC(C)(C)C)C(C)C)c2c1` (centres undefined), the “Inhibition of parasite multiplication” value was found to be 100%.

The test system of the next test is Trypanosoma brucei. The experiment in a line: Percentage of activity against Trypanosoma brucei at 1.56 uM. It is filed as functional.
Conditions: not given
The method, boiled down:
as §5
Regarding `COc1ccc2nc3cc(Cl)ccc3c(NCCCN(CCCNc3c4ccc(Cl)cc4nc4ccc(OC)cc34)C(=O)C(NC(=O)OC(C)(C)C)C(C)C)c2c1` (centres undefined), the “Percent inhibition of parasite multiplication” value was found to be 100%.

The next test has as its system Trypanosoma brucei. The experiment in a line: Percentage of activity against Trypanosoma brucei at 3.13 uM. It is filed as functional.
Conditions: not given
The method, boiled down:
as §5
For `COc1ccc2nc3cc(Cl)ccc3c(NCCCN(CCCNc3c4ccc(Cl)cc4nc4ccc(OC)cc34)C(=O)C(NC(=O)OC(C)(C)C)C(C)C)c2c1` (centres undefined), the Parasite growth inhibition was determined as 100%.

A further test relates to Plasmodium falciparum. The experiment in a line: Growth inhibition of chloroquine-sensitive Plasmodium falciparum 3D7.
Conditions: not given
`COc1ccc2nc3cc(Cl)ccc3c(NCCCN(CCCNc3c4ccc(Cl)cc4nc4ccc(OC)cc34)C(=O)C(NC(=O)OC(C)(C)C)C(C)C)c2c1` (centres undefined) showed an IC50 of 49 nM.
